Published values pooled from the literature.
Target: Adenosine receptor A2a (ADORA2A, Homo sapiens, UniProt P29274)

SMILES | effect on | method | tested at | endpoint | value
COCc1c(-c2cc3cc(C)cc(OC)c3s2)c2c(N)ncnn2c1CN1CCNC(=O)C1 | ligand displacement | radioligand | 10 µM | inhibition | 7%
O=c1ccc2ccccc2o1 | ligand displacement | radioligand | 10 µM | inhibition | -4.26%
OC[C@@]12C[C@@H]1[C@@H](n1cnc3c(NC(C4CCCC4)C4CCCC4)nc(Cl)nc31)[C@H](O)[C@@H]2O | ligand displacement | radioligand | 10 µM | inhibition | 24%
COc1ccc(S(=O)(=O)N2CCCCC2)cc1C | ligand displacement | radioligand | 10 µM | inhibition | < 30%
Clc1ccc2c(C3CCN(CCc4c[nH]c5ccccc45)CC3)c[nH]c2c1 | ligand displacement | radioligand | 10 µM | inhibition | -12%
CC(C)Cn1cnc2c(N)nc3ccccc3c21 | ligand displacement | radioligand | 10 µM | inhibition | 89%
CC(C)N1CCC[C@H]1CNC(=O)c1cn(C2CCCC2)c(=O)c2c1c1ccccc1n2C | ligand displacement | radioligand | 10 µM | inhibition | 6%
CCN(CC)CCCC[C@H](NC(=O)[C@H](CC(C)C)NC(=O)[C@H](C)NC(=O)[C@H](Cc1ccccc1)NC(=O)c1ccc(C(C)(C)C)cc1)C(=O)N[C@@H](CO)C(=O)OC | ligand displacement | radioligand | 10 µM | remaining binding | 102%
OC[C@@]12C[C@@H]1[C@@H](n1cnc3c(NC(C4CCCC4)C4CCCC4)nc(Cl)cc31)[C@H](O)[C@@H]2O | ligand displacement | radioligand | 10 µM | inhibition | -12%
c1ccc(C(NCCNC(c2ccccc2)c2ccccc2)c2ccccc2)cc1 | cell-free assay | – | 10 µM | inhibition | 12%
Nc1ncc(-c2nc(N3CCOCC3)nc(N3CCOCC3)n2)c(C(F)F)n1 | cell-free assay | radioligand | 10 µM | remaining signal | 93.3%
O=C(Nc1cccnn1)N1CCN([C@@H]2CCOc3cc(C(F)(F)F)ccc32)CC1 | ligand displacement | – | 20 µM | inhibition | 15%
C[C@H](C(=O)N[C@H]1COc2ccccc2[C@@H]1S(C)(=O)=O)c1ccc(F)cc1 | cell-free assay | – | 10 µM | inhibition | 1%
